Reference: ChEMBL document CHEMBL3352174, “Identification of a New RXRα Antagonist Targeting the Coregulator-Binding Site” (ACS Med Chem Lett, 2014)
Changes are numbered by the printed parent chain. The source made the active and inactive calls. No cut-off for these calls is given here.

Experiments:
[1] = molecular target: T1, Retinoic acid receptor RXR-gamma (Homo sapiens) (UniProt P48443); test: Antagonist activity against RXRgamma ligand binding domain (unknown origin) expressed in human HEK293T cells assessed as inhibition of 9-cis-RA-induced receptor transactivation at 2 and 10 uM after 18 hrs by luciferase reporter gene based mammalian one-hybrid assay; format: cell-based; settings: HEK-293T
T1 sequence (whole entry): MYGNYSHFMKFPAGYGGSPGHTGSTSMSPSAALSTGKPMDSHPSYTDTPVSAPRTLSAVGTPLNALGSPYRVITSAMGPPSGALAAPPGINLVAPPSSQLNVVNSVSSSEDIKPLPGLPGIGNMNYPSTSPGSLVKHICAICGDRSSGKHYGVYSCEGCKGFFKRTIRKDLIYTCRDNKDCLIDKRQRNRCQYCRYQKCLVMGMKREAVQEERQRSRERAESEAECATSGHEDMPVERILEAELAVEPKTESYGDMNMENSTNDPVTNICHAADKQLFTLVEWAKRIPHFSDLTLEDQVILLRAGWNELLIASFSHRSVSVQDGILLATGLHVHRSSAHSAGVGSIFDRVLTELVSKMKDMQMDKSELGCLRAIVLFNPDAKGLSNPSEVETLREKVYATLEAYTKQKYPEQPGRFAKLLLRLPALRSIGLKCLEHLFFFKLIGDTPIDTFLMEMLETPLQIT

[2] = molecular target: T2, Peroxisome proliferator-activated receptor gamma (Homo sapiens) (UniProt P37231); test: Antagonist activity against PPARgamma ligand binding domain (unknown origin) expressed in human MCF7 cells assessed as inhibition of ROS-induced receptor transactivation at 10 uM after 18 hrs by luciferase reporter gene based mammalian one-hybrid assay; format: cell-based
T2 sequence (whole entry): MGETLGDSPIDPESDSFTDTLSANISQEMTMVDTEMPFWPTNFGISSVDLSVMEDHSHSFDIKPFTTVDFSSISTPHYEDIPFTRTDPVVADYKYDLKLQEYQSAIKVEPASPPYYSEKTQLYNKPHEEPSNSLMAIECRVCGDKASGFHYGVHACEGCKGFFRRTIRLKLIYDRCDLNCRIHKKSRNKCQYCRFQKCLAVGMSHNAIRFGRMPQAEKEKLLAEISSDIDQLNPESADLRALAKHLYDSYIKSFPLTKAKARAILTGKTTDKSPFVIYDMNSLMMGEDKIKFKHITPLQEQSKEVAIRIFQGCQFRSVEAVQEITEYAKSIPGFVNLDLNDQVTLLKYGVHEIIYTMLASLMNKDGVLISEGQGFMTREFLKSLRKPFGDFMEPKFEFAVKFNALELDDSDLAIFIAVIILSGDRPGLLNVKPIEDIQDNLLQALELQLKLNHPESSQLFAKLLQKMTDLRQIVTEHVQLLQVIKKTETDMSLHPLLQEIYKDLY

[3] = molecular target: T3, Oxysterols receptor LXR-alpha (Homo sapiens) (UniProt Q13133); test: Antagonist activity against LXRalpha ligand binding domain (unknown origin) expressed in human MCF7 cells assessed as inhibition of T09-induced receptor transactivation at 10 uM after 18 hrs by luciferase reporter gene based mammalian one-hybrid assay; format: cell-based
T3 sequence (whole entry): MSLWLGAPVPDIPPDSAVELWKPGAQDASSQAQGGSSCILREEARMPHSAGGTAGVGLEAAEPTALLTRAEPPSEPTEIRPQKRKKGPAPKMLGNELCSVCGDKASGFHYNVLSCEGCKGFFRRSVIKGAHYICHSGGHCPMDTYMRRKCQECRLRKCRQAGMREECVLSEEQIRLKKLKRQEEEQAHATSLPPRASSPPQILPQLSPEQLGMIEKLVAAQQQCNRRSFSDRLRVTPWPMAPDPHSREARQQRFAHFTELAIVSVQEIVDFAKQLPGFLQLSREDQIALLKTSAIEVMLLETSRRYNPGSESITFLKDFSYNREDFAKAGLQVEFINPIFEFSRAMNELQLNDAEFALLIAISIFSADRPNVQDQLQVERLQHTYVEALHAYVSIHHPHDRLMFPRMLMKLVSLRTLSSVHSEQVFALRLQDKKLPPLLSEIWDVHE

[4] = tested on: T4, Retinoic acid receptor RXR-alpha (Homo sapiens), P19793 [C432W]; test: Antagonist activity against RXRalpha C432W/F313A mutant (unknown origin) expressed in human HEK293T cells assessed as inhibition of constitutive receptor transactivation at 1 to 10 uM after 18 hrs by luciferase reporter gene based mammalian one-hybrid assay; settings: HEK-293T
T4 sequence (whole entry): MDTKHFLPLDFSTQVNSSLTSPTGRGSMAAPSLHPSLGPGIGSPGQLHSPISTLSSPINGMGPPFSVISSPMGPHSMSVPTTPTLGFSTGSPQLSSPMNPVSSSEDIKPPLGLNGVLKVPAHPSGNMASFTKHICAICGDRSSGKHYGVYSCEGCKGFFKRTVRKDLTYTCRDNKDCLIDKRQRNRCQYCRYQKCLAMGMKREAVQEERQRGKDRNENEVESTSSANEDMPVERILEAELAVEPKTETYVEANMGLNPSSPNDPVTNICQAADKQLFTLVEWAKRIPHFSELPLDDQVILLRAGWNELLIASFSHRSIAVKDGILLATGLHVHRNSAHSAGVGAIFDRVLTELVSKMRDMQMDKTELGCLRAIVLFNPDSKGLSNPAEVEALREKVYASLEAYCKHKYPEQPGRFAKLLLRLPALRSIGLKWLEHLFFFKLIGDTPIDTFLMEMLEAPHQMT

[5] = tested on: T5, Retinoic acid receptor RXR-alpha (Homo sapiens), P19793 [V298S]; test: Antagonist activity against RXRalpha V298S mutant (unknown origin) expressed in human HEK293T cells assessed as inhibition of 9-cis-RA-induced receptor transactivation at 1 to 10 uM after 18 hrs by luciferase reporter gene based mammalian one-hybrid assay; format: cell-based; settings: HEK-293T
T5 sequence (whole entry): T4 sequence (whole entry) with V298S, W432C
Procedure, shortened: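 HEK-293T cells co-transfected with pG5-Luc and an RXRα mutant vector (V298S as pBind fusion; A272W, C432W LBP mutants). […] Luciferase read-out. Mean ± SD.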

Cc1cc(=O)oc2c(/C=N/NC(=O)CSc3nc4ccccc4s3)c(O)ccc12 was tested, and the inhibition [1] was “Active”, the inhibition [2] was “Active” and the inhibition [3] was “Active”. For the same molecule, the inhibition [4] was “Dose-dependent effect” and the inhibition [5] was “inactive”.
